Common to all, as to format: functional
The test system of assay [1] is Bacillus subtilis. The assay is described as follows: Antimicrobial activity against Bacillus subtilis pretreated 3 hrs before UV photosensitization measured after overnight reincubation under dark condition by agar plate disc diffusion method. In short, it runs like this:
(§1)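 B. subtilis 18 h broth culture (0.02 ml) mixed into 10 ml liquefied nutrient agar (beef extract, peptone, K2HPO4, agar). Each dish carries a DMF disc and a xanthotoxin disc (10 mg/ml DMF). Test plates kept dark at 37 °C for 3 h for diffusion, then uncovered and exposed to 365 nm UV for 20 min. A duplicate plate left unirradiated in the incubator overnight. Inhibition zones measured.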

Another assay has as its system Staphylococcus aureus. The assay is described as follows: Antibacterial activity against Staphylococcus aureus at 50 mg/mL after 48 hrs by agar plate disc diffusion method. Particulars: read-out: IZ. In short, it runs like this: (§2)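 Discs placed on nutrient agar plates (15 ml agar seeded with 0.2 mL of 18 h liquid culture of each organism); plates incubated 37 °C for 48 h, inhibition zone diameter read in mm around each disc. DMF-impregnated discs as solvent control; tetracycline (antibacterial) and amphotericin B (antifungal) references run concurrently.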

In the next assay the test system is Escherichia coli. Put plainly: Antibacterial activity against Escherichia coli at 50 mg/mL after 48 hrs by agar plate disc diffusion method. Particulars: read-out: IZ. In outline:
as §2
On the technique in general: In agar diffusion tests the substance spreads into inoculated agar from a disc or well.

In assay [2] the test system is Bacillus subtilis. The assay is described as follows: Antimicrobial activity against 20 mins UV photosensitized Bacillus subtilis measured after overnight reincubation under dark condition by agar plate disc diffusion method. In short, it runs like this: as §1
The next assay relates to Candida albicans. Put plainly: Antifungal activity against Candida albicans at 50 mg/mL after 48 hrs by agar plate disc diffusion method. Particulars: read-out: IZ. In outline: as §2

Structures are written as SMILES.

Turning to `CN(C)[C@@H]1C(O)=C(C(N)=O)C(=O)[C@@]2(O)C(O)=C3C(=O)c4c(O)cccc4[C@@](C)(O)[C@H]3C[C@@H]12` [TETRACYCLINE], the “inhibition zone (IZ)” value in the assay on Bacillus subtilis [1] was found to be 30 millimeter. Besides, the zone of inhibition at 50000 µg/mL with Staphylococcus aureus stood at 36 mm; in the assay with Escherichia coli it was 34 mm.

Turning to `COc1c2occc2c(OC)c2c(C)c(C(=O)NN)c(=O)oc12`, the “inhibition zone (IZ)” value in the assay on Bacillus subtilis [1] was determined as 12 millimeter; in the assay on Bacillus subtilis [2] it was 14 millimeter. The zone of inhibition at 50000 µg/mL with Escherichia coli came to 18 mm.

For `COc1c2occc2c(OC)c2c(C)c(C(=O)NNC(=S)NCc3ccccc3)c(=O)oc12`, the “inhibition zone (IZ)” value with Bacillus subtilis [1] came out at 10 millimeter; in the assay on Bacillus subtilis [2], 12 millimeter.

In the case of `C[C@@H]1[C@H](O)[C@@H](C)/C=C/C=C/C=C/C=C/C=C/C=C/C=C/[C@H](O[C@@H]2O[C@H](C)[C@@H](O)[C@H](N)[C@@H]2O)C[C@@H]2O[C@](O)(C[C@@H](O)C[C@@H](O)[C@H](O)CC[C@@H](O)C[C@@H](O)CC(=O)O[C@H]1C)C[C@H](O)[C@H]2C(=O)O` [AMPHOTERICIN B], the zone of inhibition at 50000 µg/mL in the assay with Candida albicans is 30 mm.

Turning to `COc1c2occc2cc2ccc(=O)oc12` [METHOXSALEN], the “inhibition zone (IZ)” value with Bacillus subtilis [2] is listed as 12 millimeter.

As to `Cc1c(-c2nnc(S)n2Cc2ccccc2)c(=O)oc2ccc3c(-c4ccccc4)cc(=O)oc3c12`, the “inhibition zone (IZ)” value in the assay with Bacillus subtilis [2] amounted to 12 millimeter.

Take `Cc1c(C(=O)NNC(=S)NCc2ccccc2)c(=O)oc2ccc3c(-c4ccccc4)cc(=O)oc3c12`: the results for the “inhibition zone (IZ)” value with Bacillus subtilis [1] and in the assay with Bacillus subtilis [2] were 18 millimeter and 22 millimeter, respectively. For the same compound, the values for the zone of inhibition at 50000 µg/mL with Staphylococcus aureus and in the assay on Escherichia coli were 30 mm and 20 mm, respectively.

Turning to `COc1c2occc2c(OC)c2c(C)c(-c3nnc(S)n3Cc3ccccc3)c(=O)oc12`, in the assay with Bacillus subtilis [2], the “inhibition zone (IZ)” value is 11 millimeter.

The values are drawn from ChEMBL document CHEMBL1154697, “Design, synthesis and docking studies of new furobenzopyranones and pyranobenzopyranones as photoreagent towards DNA and as antimicrobial agents” (2010).
